{"source": "ChEMBL document CHEMBL3286277", "about": "“Discovery of N-sulfonyl-7-azaindoline derivatives as potent, orally available and selective M(4) muscarinic acetylcholine receptor agonists” (Bioorg Med Chem Lett, 2014)", "key": {"[1]": {"target": "T1, Muscarinic acetylcholine receptor M1 (Homo sapiens) (UniProt P11229)", "T1 sequence (whole entry)": "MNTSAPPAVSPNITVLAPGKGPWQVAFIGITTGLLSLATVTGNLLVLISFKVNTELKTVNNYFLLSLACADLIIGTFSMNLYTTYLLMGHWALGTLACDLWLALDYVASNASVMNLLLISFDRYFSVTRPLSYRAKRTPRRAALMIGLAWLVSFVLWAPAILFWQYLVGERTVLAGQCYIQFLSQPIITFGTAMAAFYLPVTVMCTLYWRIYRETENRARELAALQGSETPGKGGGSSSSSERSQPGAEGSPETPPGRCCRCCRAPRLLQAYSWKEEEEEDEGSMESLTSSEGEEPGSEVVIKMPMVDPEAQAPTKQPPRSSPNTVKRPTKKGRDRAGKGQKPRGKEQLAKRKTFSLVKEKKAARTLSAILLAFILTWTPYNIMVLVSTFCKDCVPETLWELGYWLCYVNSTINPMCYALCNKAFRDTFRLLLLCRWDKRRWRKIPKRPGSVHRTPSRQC", "assay": "Agonist activity at human muscarinic acetylcholine receptor M1 expressed in CHO cells assessed as calcium mobilization at 0.3 uM by FLIPR assay relative to acetylcholine", "format": "functional, cell-based"}, "[2]": {"assay": "Ratio of drug level in brain to plasma in rat", "format": "ADME", "details": "brain and plasma, read-out: BPR"}, "[3]": {"target": "T2, Muscarinic acetylcholine receptor M4 (Homo sapiens) (UniProt P08173)", "T2 sequence (whole entry)": "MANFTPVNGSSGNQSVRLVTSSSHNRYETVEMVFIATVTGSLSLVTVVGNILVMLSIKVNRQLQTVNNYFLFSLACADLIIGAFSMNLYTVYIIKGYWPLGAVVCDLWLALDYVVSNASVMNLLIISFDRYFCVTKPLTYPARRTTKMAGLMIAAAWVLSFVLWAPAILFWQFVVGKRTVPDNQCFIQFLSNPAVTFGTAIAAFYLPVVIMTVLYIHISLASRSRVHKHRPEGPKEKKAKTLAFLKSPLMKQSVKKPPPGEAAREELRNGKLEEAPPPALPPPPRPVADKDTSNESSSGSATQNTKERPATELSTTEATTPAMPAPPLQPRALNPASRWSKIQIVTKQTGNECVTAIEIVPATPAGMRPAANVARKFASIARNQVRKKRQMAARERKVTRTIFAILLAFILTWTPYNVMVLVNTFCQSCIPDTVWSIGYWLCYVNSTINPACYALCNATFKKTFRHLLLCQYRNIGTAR", "assay": "Agonist activity at human muscarinic acetylcholine receptor M4 expressed in CHO cells assessed as calcium mobilization at 0.3 uM by FLIPR assay relative to acetylcholine", "format": "functional, cell-based"}, "[4]": {"target": "T2, Muscarinic acetylcholine receptor M4 (Homo sapiens)", "assay": "Intrinsic activity at human muscarinic acetylcholine receptor M4 expressed in CHO cells assessed as calcium mobilization by FLIPR assay relative to acetylcholine", "format": "functional, cell-based"}, "[5]": {"target": "D(2) dopamine receptor (Homo sapiens) (UniProt P14416)", "sequence (P14416 whole entry)": "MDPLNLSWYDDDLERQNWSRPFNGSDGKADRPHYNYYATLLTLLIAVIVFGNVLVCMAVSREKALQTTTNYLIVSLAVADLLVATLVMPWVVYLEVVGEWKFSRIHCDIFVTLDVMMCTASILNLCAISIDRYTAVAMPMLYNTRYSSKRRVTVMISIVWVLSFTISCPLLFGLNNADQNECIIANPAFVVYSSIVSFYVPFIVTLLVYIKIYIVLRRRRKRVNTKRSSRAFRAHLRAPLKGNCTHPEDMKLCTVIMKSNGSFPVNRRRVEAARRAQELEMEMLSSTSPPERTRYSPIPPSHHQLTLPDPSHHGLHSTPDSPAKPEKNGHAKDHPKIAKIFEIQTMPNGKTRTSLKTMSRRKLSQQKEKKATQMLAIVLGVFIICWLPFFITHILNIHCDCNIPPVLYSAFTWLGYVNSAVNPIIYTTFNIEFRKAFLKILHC", "assay": "Binding affinity to human dopamine D2 receptor at 3 uM by radioligand displacement assay relative to control"}, "[6]": {"target": "Muscarinic acetylcholine receptor M3 (Homo sapiens) (UniProt P20309)", "sequence (P20309 whole entry, looked up)": "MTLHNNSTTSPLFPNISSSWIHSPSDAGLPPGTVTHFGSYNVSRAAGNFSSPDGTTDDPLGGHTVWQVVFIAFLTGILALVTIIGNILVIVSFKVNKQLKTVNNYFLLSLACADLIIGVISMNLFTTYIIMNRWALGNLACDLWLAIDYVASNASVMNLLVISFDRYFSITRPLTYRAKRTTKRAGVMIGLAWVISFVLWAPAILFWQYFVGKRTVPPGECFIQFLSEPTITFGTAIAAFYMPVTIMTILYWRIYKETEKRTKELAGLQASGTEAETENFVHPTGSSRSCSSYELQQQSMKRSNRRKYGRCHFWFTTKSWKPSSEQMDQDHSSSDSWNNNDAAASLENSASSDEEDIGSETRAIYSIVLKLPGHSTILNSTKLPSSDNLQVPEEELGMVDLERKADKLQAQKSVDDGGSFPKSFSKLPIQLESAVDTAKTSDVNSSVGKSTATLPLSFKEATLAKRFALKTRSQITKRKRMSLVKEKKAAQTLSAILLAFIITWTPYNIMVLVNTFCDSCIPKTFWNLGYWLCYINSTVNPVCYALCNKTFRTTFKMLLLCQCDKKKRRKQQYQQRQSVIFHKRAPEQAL", "assay": "Agonist activity at human muscarinic acetylcholine receptor M3 expressed in CHO cells assessed as calcium mobilization at 0.3 uM by FLIPR assay relative to acetylcholine", "format": "functional, cell-based"}, "[7]": {"target": "T1, Muscarinic acetylcholine receptor M1 (Homo sapiens)", "assay": "Competitive antagonist activity at human muscarinic acetylcholine receptor M1 expressed in CHO cells assessed as inhibition of ACh-induced calcium mobilization", "format": "functional, cell-based"}, "Rattus norvegicus": {"system": "Rattus norvegicus", "assay": "Antipsychotic activity in po dosed Sprague-Dawley rat assessed as reversal of methamphetamine-induced hyperlocomotion administered 60 mins prior to methamphetamine challenge measured for 10 to 80 mins post methamphetamine challenge", "format": "functional, organism-based", "how_it_was_run": "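Rats were dosed orally with test compound (1–10 mg/kg) or vehicle 60 min before methamphetamine (0.1 mg/kg, ip). Locomotor activity was recorded for 80 min starting 10 min after the methamphetamine injection. Values are mean ± SEM, n = 6.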"}, "[8]": {"target": "T3, Alpha-1D adrenergic receptor (Homo sapiens) (UniProt P25100)", "T3 sequence (whole entry)": "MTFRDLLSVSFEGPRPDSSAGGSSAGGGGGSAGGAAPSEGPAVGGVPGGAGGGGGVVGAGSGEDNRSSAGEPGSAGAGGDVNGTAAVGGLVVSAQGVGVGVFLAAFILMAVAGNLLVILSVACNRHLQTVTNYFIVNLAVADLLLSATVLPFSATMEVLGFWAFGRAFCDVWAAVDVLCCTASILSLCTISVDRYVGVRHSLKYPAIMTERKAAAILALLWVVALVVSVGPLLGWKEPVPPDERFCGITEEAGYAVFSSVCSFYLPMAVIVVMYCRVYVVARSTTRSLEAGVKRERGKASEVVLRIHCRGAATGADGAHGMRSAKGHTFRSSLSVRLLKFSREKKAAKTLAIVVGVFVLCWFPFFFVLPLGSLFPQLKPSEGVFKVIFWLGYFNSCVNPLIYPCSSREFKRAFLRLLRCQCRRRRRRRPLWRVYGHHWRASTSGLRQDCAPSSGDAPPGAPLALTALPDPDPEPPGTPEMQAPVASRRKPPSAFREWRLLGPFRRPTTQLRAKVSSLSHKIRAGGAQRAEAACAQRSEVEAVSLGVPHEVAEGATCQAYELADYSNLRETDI", "assay": "Binding affinity to human adrenaline alpha-1D receptor at 3 uM by radioligand displacement assay relative to control"}, "[9]": {"target": "T4, Muscarinic acetylcholine receptor M2 (Homo sapiens) (UniProt P08172)", "T4 sequence (whole entry)": "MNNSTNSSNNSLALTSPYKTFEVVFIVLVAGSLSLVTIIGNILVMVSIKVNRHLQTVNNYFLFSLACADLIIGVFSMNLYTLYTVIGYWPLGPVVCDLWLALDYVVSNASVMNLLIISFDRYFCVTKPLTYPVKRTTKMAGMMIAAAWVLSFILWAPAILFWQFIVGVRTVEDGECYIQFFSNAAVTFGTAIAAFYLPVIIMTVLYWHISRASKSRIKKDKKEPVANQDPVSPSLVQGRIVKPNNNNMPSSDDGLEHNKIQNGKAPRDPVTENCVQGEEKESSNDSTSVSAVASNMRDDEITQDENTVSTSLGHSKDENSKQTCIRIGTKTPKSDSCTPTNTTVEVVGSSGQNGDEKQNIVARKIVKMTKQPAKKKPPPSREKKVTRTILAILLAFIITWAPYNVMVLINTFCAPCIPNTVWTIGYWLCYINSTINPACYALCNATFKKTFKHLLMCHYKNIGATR", "assay": "Agonist activity at human muscarinic acetylcholine receptor M2 expressed in CHO cells assessed as calcium mobilization at 0.3 uM by FLIPR assay relative to acetylcholine", "format": "functional, cell-based"}, "[10]": {"target": "Voltage-gated inwardly rectifying potassium channel KCNH2 (Homo sapiens, UniProt Q12809)", "sequence (Q12809 whole entry)": "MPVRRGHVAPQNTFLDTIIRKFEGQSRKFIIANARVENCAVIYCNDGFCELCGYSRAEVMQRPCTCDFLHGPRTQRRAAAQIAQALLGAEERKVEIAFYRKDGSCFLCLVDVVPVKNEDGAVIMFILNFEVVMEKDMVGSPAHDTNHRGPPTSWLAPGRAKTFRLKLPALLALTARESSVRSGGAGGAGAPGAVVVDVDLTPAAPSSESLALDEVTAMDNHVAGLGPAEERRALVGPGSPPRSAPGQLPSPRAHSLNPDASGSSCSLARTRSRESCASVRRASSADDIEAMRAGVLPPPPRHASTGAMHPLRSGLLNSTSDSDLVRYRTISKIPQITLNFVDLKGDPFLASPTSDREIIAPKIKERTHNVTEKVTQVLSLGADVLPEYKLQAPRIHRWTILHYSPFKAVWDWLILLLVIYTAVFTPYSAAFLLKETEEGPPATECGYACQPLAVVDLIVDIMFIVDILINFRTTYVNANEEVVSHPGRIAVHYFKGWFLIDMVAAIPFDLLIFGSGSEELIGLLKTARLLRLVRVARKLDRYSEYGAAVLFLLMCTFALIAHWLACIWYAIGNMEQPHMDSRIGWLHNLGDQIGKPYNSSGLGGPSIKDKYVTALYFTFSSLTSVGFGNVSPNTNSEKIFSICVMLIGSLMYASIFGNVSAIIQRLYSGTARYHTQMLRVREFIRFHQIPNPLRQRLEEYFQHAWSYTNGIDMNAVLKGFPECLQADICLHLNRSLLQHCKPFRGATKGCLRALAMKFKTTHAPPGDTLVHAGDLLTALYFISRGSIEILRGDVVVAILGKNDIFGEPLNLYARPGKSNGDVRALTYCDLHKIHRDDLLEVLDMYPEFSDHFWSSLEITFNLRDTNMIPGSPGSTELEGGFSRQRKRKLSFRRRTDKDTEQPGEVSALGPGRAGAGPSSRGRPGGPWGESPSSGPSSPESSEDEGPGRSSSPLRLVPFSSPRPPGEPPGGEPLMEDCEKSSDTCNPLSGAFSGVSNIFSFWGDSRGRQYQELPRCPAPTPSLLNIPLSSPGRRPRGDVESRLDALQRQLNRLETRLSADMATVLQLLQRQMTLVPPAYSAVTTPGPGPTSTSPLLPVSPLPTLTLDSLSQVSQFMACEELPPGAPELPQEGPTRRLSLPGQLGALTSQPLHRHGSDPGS", "assay": "Inhibition of human ERG tail current after 5 mins by patch-clamp method"}, "[11]": {"target": "T5, Muscarinic acetylcholine receptor M4 (Homo sapiens, UniProt P08173)", "T5 sequence (P08173 whole entry)": "T2 sequence (whole entry)", "assay": "Agonist activity at human muscarinic acetylcholine receptor M4 expressed in CHO cells assessed as calcium mobilization by FLIPR assay", "format": "functional, cell-based"}, "[12]": {"assay": "Oral bioavailability in rat at 1 mg/kg", "format": "ADME, organism-based", "details": "in vivo"}, "P-gp": {"system": "P-gp", "assay": "Activity of p-gp (unknown origin) assessed as efflux ratio", "format": "ADME", "details": "human, not told"}, "[13]": {"target": "Histamine H1 receptor (Homo sapiens) (UniProt P35367)", "sequence (P35367 whole entry)": "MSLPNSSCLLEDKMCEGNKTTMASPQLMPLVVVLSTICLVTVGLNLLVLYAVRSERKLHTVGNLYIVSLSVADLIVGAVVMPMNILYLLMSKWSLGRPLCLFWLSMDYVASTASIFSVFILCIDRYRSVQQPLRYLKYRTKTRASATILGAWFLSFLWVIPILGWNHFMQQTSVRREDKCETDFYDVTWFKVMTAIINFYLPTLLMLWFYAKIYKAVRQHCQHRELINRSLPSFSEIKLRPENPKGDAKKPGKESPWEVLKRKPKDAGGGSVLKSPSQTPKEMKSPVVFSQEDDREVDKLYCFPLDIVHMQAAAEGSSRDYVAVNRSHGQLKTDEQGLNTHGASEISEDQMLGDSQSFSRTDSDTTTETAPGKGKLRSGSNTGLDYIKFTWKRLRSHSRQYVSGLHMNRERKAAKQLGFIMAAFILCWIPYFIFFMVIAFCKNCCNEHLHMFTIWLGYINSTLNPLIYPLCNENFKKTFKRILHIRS", "assay": "Binding affinity to human histamine H1 receptor at 3 uM by radioligand displacement assay relative to control"}, "[14]": {"target": "T6, Muscarinic acetylcholine receptor M5 (Homo sapiens) (UniProt P08912)", "T6 sequence (whole entry)": "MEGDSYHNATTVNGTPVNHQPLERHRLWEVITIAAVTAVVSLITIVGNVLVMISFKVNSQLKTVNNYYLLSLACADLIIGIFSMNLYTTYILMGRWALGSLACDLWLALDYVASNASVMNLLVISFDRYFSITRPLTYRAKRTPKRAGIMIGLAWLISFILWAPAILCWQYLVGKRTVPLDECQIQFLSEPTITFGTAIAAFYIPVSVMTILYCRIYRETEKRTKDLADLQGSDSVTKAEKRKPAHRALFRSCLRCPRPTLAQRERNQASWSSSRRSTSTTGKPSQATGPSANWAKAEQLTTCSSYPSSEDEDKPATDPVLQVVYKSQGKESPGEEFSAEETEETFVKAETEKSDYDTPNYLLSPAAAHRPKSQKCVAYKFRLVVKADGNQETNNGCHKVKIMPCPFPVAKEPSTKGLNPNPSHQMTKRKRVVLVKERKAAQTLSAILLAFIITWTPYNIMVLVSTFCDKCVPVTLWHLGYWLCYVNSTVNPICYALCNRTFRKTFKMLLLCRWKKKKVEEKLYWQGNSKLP", "assay": "Agonist activity at human muscarinic acetylcholine receptor M5 expressed in CHO cells assessed as calcium mobilization at 10 uM by FLIPR assay relative to acetylcholine", "format": "functional, cell-based"}, "[15]": {"target": "T7, Muscarinic acetylcholine receptor M1 (Homo sapiens, UniProt P11229)", "T7 sequence (P11229 whole entry)": "T1 sequence (whole entry)", "assay": "Agonist activity at human muscarinic acetylcholine receptor M1 expressed in CHO cells assessed as calcium mobilization by FLIPR assay", "format": "functional, cell-based"}, "[16]": {"target": "T1, Muscarinic acetylcholine receptor M1 (Homo sapiens)", "assay": "Intrinsic activity at human muscarinic acetylcholine receptor M1 expressed in CHO cells assessed as calcium mobilization by FLIPR assay relative to acetylcholine", "format": "functional, cell-based"}}, "note": "Activity calls are given as the source filed them. The calls are words filed in the database; no cut-off is given here."}
{"smiles": "CCOC(=O)N1CCC(C)(CN2CCC3(CC2)CN(S(C)(=O)=O)c2ncccc23)CC1", "values": [{"measurement": "Emax", "setting": "[1]", "result": 5, "unit": "%"}, {"measurement": "Kp", "setting": "[2]", "result": 0.9}, {"measurement": "Emax", "setting": "[3]", "result": 94, "unit": "%"}, {"measurement": "Intrinsic activity", "setting": "[4]", "result": 81, "unit": "%"}, {"measurement": "inhibition", "setting": "[5]", "result": 0, "unit": "%"}, {"measurement": "Emax", "setting": "[6]", "result": 4, "unit": "%"}, {"measurement": "inhibition", "setting": "[7]", "result": "Active"}, {"measurement": "Activity", "setting": "Rattus norvegicus", "result": "Dose-dependent effect"}, {"measurement": "inhibition", "setting": "[8]", "result": 0, "unit": "%"}, {"measurement": "Emax", "setting": "[9]", "result": 3, "unit": "%"}, {"measurement": "IC50", "setting": "[10]", "result": 3630, "unit": "nM"}, {"measurement": "EC50", "setting": "[11]", "result": 13, "unit": "nM"}, {"measurement": "bioavailability", "setting": "[12]", "result": 49, "unit": "%"}, {"measurement": "efflux ratio", "setting": "P-gp", "result": 0.9}, {"measurement": "inhibition", "setting": "[13]", "result": 27, "unit": "%"}, {"measurement": "Emax", "setting": "[14]", "result": 3, "unit": "%"}]}
{"smiles": "CC1(CN2CCC3(CC2)CN(S(C)(=O)=O)c2ncccc23)CCN(C(=O)OC(C)(C)C)CC1", "values": [{"measurement": "Emax", "setting": "[3]", "result": 2, "unit": "%"}]}
{"smiles": "CCOC(=O)N1CCC(CN2CCC3(CC2)CN(S(C)(=O)=O)c2ncccc23)CC1", "values": [{"measurement": "Emax", "setting": "[1]", "result": 20, "unit": "%"}, {"measurement": "EC50", "setting": "[15]", "result": 352, "unit": "nM"}, {"measurement": "Emax", "setting": "[3]", "result": 88, "unit": "%"}, {"measurement": "Intrinsic activity", "setting": "[4]", "result": 83, "unit": "%"}, {"measurement": "Emax", "setting": "[6]", "result": 7, "unit": "%"}, {"measurement": "Intrinsic activity", "setting": "[16]", "result": 59, "unit": "%"}, {"measurement": "Emax", "setting": "[9]", "result": 12, "unit": "%"}, {"measurement": "IC50", "setting": "[10]", "result": 1900, "unit": "nM"}, {"measurement": "EC50", "setting": "[11]", "result": 93, "unit": "nM"}, {"measurement": "Emax", "setting": "[14]", "result": 3, "unit": "%"}]}
{"smiles": "CC(C)OC(=O)N1CCC(C)(CN2CCC3(CC2)CN(S(C)(=O)=O)c2ncccc23)CC1", "values": [{"measurement": "Emax", "setting": "[3]", "result": 3, "unit": "%"}, {"measurement": "IC50", "setting": "[10]", "result": 2750, "unit": "nM"}]}
{"smiles": "COC(=O)N1CCC(C)(CN2CCC3(CC2)CN(S(C)(=O)=O)c2ncccc23)CC1", "values": [{"measurement": "Emax", "setting": "[1]", "result": 3, "unit": "%"}, {"measurement": "Emax", "setting": "[3]", "result": 52, "unit": "%"}, {"measurement": "Emax", "setting": "[6]", "result": 1, "unit": "%"}, {"measurement": "Emax", "setting": "[9]", "result": 2, "unit": "%"}]}
{"smiles": "CCOC(=O)N1[C@@H]2CC[C@H]1C[C@H](CN1CCC3(CC1)CN(S(C)(=O)=O)c1ncccc13)C2", "values": [{"measurement": "Emax", "setting": "[3]", "result": 4, "unit": "%"}]}
